In ChEMBL document CHEMBL4382201 (J Med Chem, 2018):
Converted amounts (≈) assume the structure as drawn. The source made the active and inactive calls. No cut-off for these calls is given here.

Assays:
DNA [1] = experiment: Induction of DNA cross-linking activity in human CLL-derived lymphocytes assessed as increase in gammaH2AX formation at 5 to 20 uM after 24 hrs by flow cytometry; type: functional, cell-based
Summary of the method: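 Primary CLL lymphocytes from 5 patients were treated at 5-20 µM for 24 h. γH2AX was quantified by flow cytometry.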

[2] = Drug level in DMSO-d6/PBS buffer treated with (3-(((2-Amino-3-methoxy-3-oxopropyl)thio)methyl)-4-(bis(2-chloroethyl)amino)phenyl)boronic Acid assessed as compound formation after 10 days in presence of GSH by IT-TOF mass analysis; type: physicochemical; conditions: 240 h
Lymphocyte = experiment: Induction of apoptosis in human lymphocytes at 10 uM after 24 hrs by Annexin V-FITC/propidium iodide-staining based flow cytometry; type: cell-based
Summary of the method: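 Normal PBMCs from 3 donors were isolated on Ficoll and treated at 10 µM. Apoptosis was measured by annexin V-FITC/PI flow cytometry against time-matched untreated controls.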

DNA [3] = experiment: Induction of DNA cross-linking activity in human CLL-derived lymphocytes assessed as increase in gammaH2AX formation at 1 uM after 24 hrs by flow cytometry; type: functional, cell-based
Summary of the method: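 Primary CLL lymphocytes from 3 patients were treated for 24 h at 10 µM or 1 µM, depending on compound. H2AX phosphorylation (% γH2AX) was measured by flow cytometry.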

dsDNA [4] = experiment: Induction of DNA-interstanded-cross-link formation in [32P]-labeled 49-mer duplex DNA (unknown origin) at 1 mM in absence of H2O2 after 16 hrs by PAGE relative to control; type: functional
Summary of the method: (§1)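 A 32P-labelled 49-mer, annealed with 1.5 equiv complement (65 °C for 3 min in 10 mM potassium phosphate pH 7, 100 mM NaCl, then slow cooling), was used at 1.0 µM before final dilution. Duplex was mixed with compound (final 1 mM), NaCl and potassium phosphate pH 8, with or without H2O2. Incubation 16 h at room temperature, formamide quench, then 20% denaturing PAGE.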

MDA-MB-468 = experiment: Growth inhibition of human MDA-MB-468 cells after 48 hrs by […]; type: functional, cell-based; conditions: MDA-MB-468, 48 h
[5] = Solubility of the compound in PBS buffer at 10 mM at pH 7.4 by UV-based analysis; type: physicochemical
Summary of the method: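 Compound (10 mM DMSO stock) was diluted into pH 7.4 buffer (ethanolamine/KH2PO4/potassium acetate/KCl) to a final 5% DMSO. After sonication and 18 h agitation the mixture was filtered and scanned by UV at 230-800 nm. Solubility was calculated from calibration plots made in 20% acetonitrile buffer, in quadruplicate, with solubility standards on each plate.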

dsDNA [6] = experiment: Induction of DNA-interstanded-cross-link formation in [32P]-labeled 49-mer duplex DNA (unknown origin) at 1 mM in presence of H2O2 after 16 hrs by PAGE relative to control; type: functional; summary of the method: as §1
[7] = system: Panel NCI-60 (60 carcinoma cell lines); experiment: Growth inhibition of human NCI60 cells at 10 uM after 48 hrs by SRB assay relative to control; type: functional, cell-based
Summary of the method: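 NCI-60 one-dose screen: cells exposed to 10 µM for 48 h at 37 °C, 5% CO2, 100% humidity. Percent growth is given relative to the no-drug control and the time-zero cell count.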

CC1(C)OB(c2ccc(CO)cc2)OC1(C)C
Activity (DNA [1]): inactive

COC(=O)C1CSCc2cc(B(O)O)ccc2N(CCO)CCN1 (stereo unspecified)
Drug uptake [2]: Active

COc1cc(N(CCCl)CCCl)ccc1B1OC(C)(C)C(C)(C)O1
Activity (Lymphocyte): Non-Toxic
Activity (DNA [3]): Active
Activity (dsDNA [4]): 8%
IC50 (MDA-MB-468): 34.4 µM
solubility [5]: 50 µM (≈ 18.7 µg/mL)
Activity (dsDNA [6]): < 65%

COC(=O)C1CSCc2cc(B(O)O)ccc2N(CCCl)CCN1 (stereo unspecified)
Drug uptake [2]: Active

CCCCOC(=O)C(NC(=O)OC(C)(C)C)c1cn(Cc2cc(B3OC(C)(C)C(C)(C)O3)ccc2N(CCCl)CCCl)c2ccccc12 (stereo unspecified)
Activity (dsDNA [4]): < 5%
growth inhibition (GI) [7]: inactive

N[C@@H](Cc1ccc(N(CCCl)CCCl)cc1)C(=O)O [MELPHALAN]
Activity (dsDNA [4]): 4.9%
IC50 (MDA-MB-468): 48.7 µM

COC(=O)C(CSCc1cc(B2OC(C)(C)C(C)(C)O2)ccc1N(CCCl)CCCl)NC(=O)OC(C)(C)C (stereo unspecified)
Activity (dsDNA [4]): < 5%
growth inhibition (GI) [7]: inactive

N[C@H](CSCc1cc(B(O)O)ccc1N(CCO)CCCl)C(=O)O
Drug uptake [2]: Active
